Data set [1] has as its system Vero. Description: Cytotoxicity against african green monkey Vero cells after 48 hrs by Neutral Red dye assay. The format is cell-based. The settings on record: chlorocebus sabaeus. The procedure, abridged: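 Kidney […] (VERO) cells were seeded at 25,000 cells/well and incubated for 24 h, then exposed to samples for 48 h. Viable cells were counted by Neutral Red dye uptake. IC50 was taken from growth-inhibition versus concentration curves. Doxorubicin served as the positive control and DMSO as the vehicle control.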

Another data set relates to Cryptococcus neoformans. Description: Antifungal activity against Cryptococcus neoformans ATCC 90113 by CLSI method. The format is functional, organism-based. The gist of the method:
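Test samples in DMSO were serially diluted in saline and run in duplicate in Sabouraud dextrose broth, with final concentrations starting at 20 μg/mL. Absorbance at 530 nm was read before and after incubation. Each plate carried growth, solvent and media-blank controls, with amphotericin B as the drug control. IC50 (50% inhibition relative to controls) was obtained by curve fitting.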

The subject of data set [2] is Vero. Put plainly: Cytotoxicity against african green monkey Vero cells at 10 ug/ml after 48 hrs by Neutral Red dye assay. The format is cell-based. To be noted: chlorocebus sabaeus.

From ChEMBL document CHEMBL2440089, “CoMFA studies and in vitro evaluation of some 3-substituted benzylthio quinolinium salts as anticryptococcal agents” (Bioorg Med Chem, 2013) come the findings set out here.

On to `[I-].c1ccc(Sc2cc3ccccc3[n+](CCCCCC3CCCCC3)c2)cc1`, for which, in the data set with Vero [1], the Activity amounted to 8.89 µM.
On to `Fc1cccc(Sc2cc3ccccc3[n+](CCCCCC3CCCCC3)c2)c1.[I-]`, for which the IC50 in the data set on Cryptococcus neoformans (read-out: IC50) and in the data set on Cryptococcus neoformans (read-out: pIC50 (converted)) was 13200 nM in each case. Besides, the Activity with Vero [1] turned out to be 1.23 µM.
As to `COc1cccc(Sc2cc3ccccc3[n+](CCCCCC3CCCCC3)c2)c1.[I-]`, the IC50 in the data set on Cryptococcus neoformans (read-out: IC50) and with Cryptococcus neoformans (read-out: pIC50 (converted)) was 18500 nM throughout. The compound further displayed an Activity with Vero [1] of 8.22 µM.
As to `Cc1ccccc1Sc1cc2ccccc2[n+](CCCCCC2CCCCC2)c1.[I-]`, the Activity with Vero [1] stood at 7.53 µM.
Still for that read-out and setting: with `Cc1cccc(Sc2cc3ccccc3[n+](CCCCCC3CCCCC3)c2)c1.[I-]` the figure was 6.96 µM; with `Cc1ccc(Sc2cc3ccccc3[n+](CCCCCC3CCCCC3)c2)cc1.[I-]`, 5.27 µM; with `Oc1ccccc1Sc1cc2ccccc2[n+](CCCCCC2CCCCC2)c1.[I-]`, 17.4 µM.
With `Oc1cccc(Sc2cc3ccccc3[n+](CCCCCC3CCCCC3)c2)c1.[I-]`, the Activity entry in the data set on Vero [2] is “Non-toxic”. Besides, the IC50 with Cryptococcus neoformans (read-out: IC50) and with Cryptococcus neoformans (read-out: pIC50 (converted)) was 2340 nM in each case.
For the compound `Oc1ccc(Sc2cc3ccccc3[n+](CCCCCC3CCCCC3)c2)cc1.[I-]`, the Activity result in the data set with Vero [2] is “Non-toxic”.
Turning to `FC(F)(F)c1ccccc1Sc1cc2ccccc2[n+](CCCCCC2CCCCC2)c1.[I-]`, in the data set with Vero [2], the Activity result is “Non-toxic”. Further, the IC50 in the data set on Cryptococcus neoformans (read-out: IC50) and in the data set on Cryptococcus neoformans (read-out: pIC50 (converted)) was 3740 nM throughout.
For the compound `FC(F)(F)c1cccc(Sc2cc3ccccc3[n+](CCCCCC3CCCCC3)c2)c1.[I-]`, the Activity entry in the data set on Vero [2] is on record as “Non-toxic”.
As for `FC(F)(F)c1ccc(Sc2cc3ccccc3[n+](CCCCCC3CCCCC3)c2)cc1.[I-]`, the Activity entry with Vero [2] is recorded as “Non-toxic”.
Regarding `COc1ccc(Sc2cc3ccccc3[n+](CCCCCC3CCCCC3)c2)cc1.[I-]`, the IC50 in the data set on Cryptococcus neoformans (read-out: IC50) and in the data set on Cryptococcus neoformans (read-out: pIC50 (converted)) was 731 nM each time. Further, in the data set on Vero [1], the Activity worked out at 7.67 µM.
In the case of `[I-].c1ccc(CSc2cc3ccccc3[n+](CCCCCC3CCCCC3)c2)cc1`, the Activity entry in the data set with Vero [2] is “Non-toxic”. Further, the IC50 in the data set with Cryptococcus neoformans (read-out: IC50) and in the data set with Cryptococcus neoformans (read-out: pIC50 (converted)) was 301 nM each time.
As for `Clc1ccccc1CSc1cc2ccccc2[n+](CCCCCC2CCCCC2)c1.[I-]`, in the data set on Vero [2], the Activity entry was “Non-toxic”. In addition, the IC50 in the data set on Cryptococcus neoformans (read-out: IC50) and in the data set on Cryptococcus neoformans (read-out: pIC50 (converted)) was 1350 nM in each case.
In the case of `Clc1ccc(CSc2cc3ccccc3[n+](CCCCCC3CCCCC3)c2)cc1.[I-]`, the IC50 in the data set on Cryptococcus neoformans (read-out: IC50) was 88 nM; in the data set on Cryptococcus neoformans (read-out: pIC50 (converted)), 88.3 nM. For the same compound, the Activity in the data set on Vero [1] came out at 2.3 µM.
In the same order, the values of `Cc1cccc(CSc2cc3ccccc3[n+](CCCCCC3CCCCC3)c2)c1.[I-]` are 769 nM, 769 nM and 4.95 µM.
For `Cc1ccc(CSc2cc3ccccc3[n+](CCCCCC3CCCCC3)c2)cc1.[I-]`, the IC50 in the data set on Cryptococcus neoformans (read-out: IC50) and in the data set on Cryptococcus neoformans (read-out: pIC50 (converted)) was 458 nM in each case. The compound further returned an Activity with Vero [1] of 6.78 µM.
For the compound `FC(F)(F)c1ccc(CSc2cc3ccccc3[n+](CCCCCC3CCCCC3)c2)cc1.[I-]`, the figures for the IC50 in the data set with Cryptococcus neoformans (read-out: IC50) and with Cryptococcus neoformans (read-out: pIC50 (converted)) were 416 nM and 417 nM, respectively. Moreover, the Activity with Vero [1] is 7.94 µM.
`[I-].[O-][S+](c1ccc(F)cc1)c1cc2ccccc2[n+](CCCCCc2ccccc2)c1` (stereo not given): in the data set with Vero [2], the Activity entry is on record as “Non-toxic”. In addition, the IC50 with Cryptococcus neoformans (read-out: IC50) and in the data set on Cryptococcus neoformans (read-out: pIC50 (converted)) was 27500 nM throughout.
Consider `[I-].[O-][S+](c1cccc(C(F)(F)F)c1)c1cc2ccccc2[n+](CCCCCc2ccccc2)c1` (stereo not given), for which the Activity entry in the data set with Vero [2] is “Non-toxic”. Besides, the IC50 in the data set with Cryptococcus neoformans (read-out: IC50) and in the data set with Cryptococcus neoformans (read-out: pIC50 (converted)) was 10900 nM each time.
For the compound `[I-].[O-][S+](c1cc2ccccc2[n+](CCCCCc2ccccc2)c1)c1ccccc1C(F)(F)F` (stereo not given), in the data set with Vero [2], the Activity result is “Non-toxic”. The IC50 with Cryptococcus neoformans (read-out: IC50) and in the data set on Cryptococcus neoformans (read-out: pIC50 (converted)) was 9250 nM in each case.
Consider `[I-].[O-][S+](c1cc2ccccc2[n+](CCCCCc2ccccc2)c1)c1ccccc1Br` (stereo not given), for which the Activity result with Vero [2] is listed as “Non-toxic”. The IC50 in the data set on Cryptococcus neoformans (read-out: IC50) and with Cryptococcus neoformans (read-out: pIC50 (converted)) was 9080 nM throughout.
Regarding `[I-].[O-][S+](c1ccc(Br)cc1)c1cc2ccccc2[n+](CCCCCc2ccccc2)c1` (stereo not given), in the data set with Vero [2], the Activity entry was “Non-toxic”. The IC50 with Cryptococcus neoformans (read-out: IC50) was 14900 nM.
On to `[I-].[O-][S+](c1ccc(C(F)(F)F)cc1)c1cc2ccccc2[n+](CCCCCc2ccccc2)c1` (stereo not given), for which the IC50 in the data set on Cryptococcus neoformans (read-out: IC50) was 10000 nM. In the data set on Vero [1], this compound came in with an Activity of 21.4 µM.
As to `Oc1ccc(CSc2cc3ccccc3[n+](CCCCCC3CCCCC3)c2)cc1.[I-]`, the Activity result in the data set on Vero [2] is “Non-toxic”. The IC50 in the data set with Cryptococcus neoformans (read-out: IC50) and in the data set on Cryptococcus neoformans (read-out: pIC50 (converted)) was 9040 nM throughout.
Consider `CC(C)(C)c1ccc(CSc2cc3ccccc3[n+](CCCCCC3CCCCC3)c2)cc1.[I-]`, for which, in the data set on Vero [2], the Activity entry was “Non-toxic”. The IC50 in the data set with Cryptococcus neoformans (read-out: IC50) and with Cryptococcus neoformans (read-out: pIC50 (converted)) was 883 nM throughout.
For the compound `Fc1ccccc1CSc1cc2ccccc2[n+](CCCCCC2CCCCC2)c1.[I-]`, in the data set on Vero [2], the Activity result is reported as “Non-toxic”. The IC50 in the data set on Cryptococcus neoformans (read-out: IC50) and in the data set with Cryptococcus neoformans (read-out: pIC50 (converted)) was 948 nM each time.
Consider `Fc1cccc(CSc2cc3ccccc3[n+](CCCCCC3CCCCC3)c2)c1.[I-]`, for which, in the data set on Vero [2], the Activity result is given as “Non-toxic”. For the same compound, the IC50 in the data set with Cryptococcus neoformans (read-out: IC50) and in the data set with Cryptococcus neoformans (read-out: pIC50 (converted)) was 711 nM throughout.
For `Fc1ccc(CSc2cc3ccccc3[n+](CCCCCC3CCCCC3)c2)cc1.[I-]`, the Activity result in the data set with Vero [2] is listed as “Non-toxic”. For the same compound, the IC50 in the data set with Cryptococcus neoformans (read-out: IC50) was 677 nM; in the data set with Cryptococcus neoformans (read-out: pIC50 (converted)), 678 nM.
Regarding `COc1ccccc1CSc1cc2ccccc2[n+](CCCCCC2CCCCC2)c1.[I-]`, the Activity entry in the data set on Vero [2] was “Non-toxic”. The IC50 is 623 nM with Cryptococcus neoformans (read-out: IC50) and 624 nM in the data set on Cryptococcus neoformans (read-out: pIC50 (converted)).
For `COc1cccc(CSc2cc3ccccc3[n+](CCCCCC3CCCCC3)c2)c1.[I-]`, in that order: “Non-toxic”, 606 nM and 607 nM.
With `COc1ccc(CSc2cc3ccccc3[n+](CCCCCC3CCCCC3)c2)cc1.[I-]`, the Activity result in the data set with Vero [2] is “Non-toxic”. For the same compound, the IC50 with Cryptococcus neoformans (read-out: IC50) and in the data set with Cryptococcus neoformans (read-out: pIC50 (converted)) was 2150 nM throughout.
For `Brc1ccccc1CSc1cc2ccccc2[n+](CCCCCC2CCCCC2)c1.[I-]`, the Activity entry in the data set with Vero [2] is “Non-toxic”. Moreover, the IC50 in the data set with Cryptococcus neoformans (read-out: IC50) and in the data set with Cryptococcus neoformans (read-out: pIC50 (converted)) was 1130 nM in each case.
Consider `Brc1cccc(CSc2cc3ccccc3[n+](CCCCCC3CCCCC3)c2)c1.[I-]`, for which the Activity entry in the data set on Vero [2] was “Non-toxic”. The IC50 in the data set with Cryptococcus neoformans (read-out: IC50) was 360 nM; with Cryptococcus neoformans (read-out: pIC50 (converted)), 361 nM.
For the compound `Brc1ccc(CSc2cc3ccccc3[n+](CCCCCC3CCCCC3)c2)cc1.[I-]`, the Activity result with Vero [2] is reported as “Non-toxic”. In addition, the IC50 in the data set with Cryptococcus neoformans (read-out: IC50) was 369 nM; in the data set on Cryptococcus neoformans (read-out: pIC50 (converted)), 370 nM.
In the case of `C[C@@H]1[C@H](O)[C@@H](C)/C=C/C=C/C=C/C=C/C=C/C=C/C=C/[C@H](O[C@@H]2O[C@H](C)[C@@H](O)[C@H](N)[C@@H]2O)C[C@@H]2O[C@](O)(C[C@@H](O)C[C@@H](O)[C@H](O)CC[C@@H](O)C[C@@H](O)CC(=O)O[C@H]1C)C[C@H](O)[C@H]2C(=O)O` [AMPHOTERICIN B], the IC50 in the data set on Cryptococcus neoformans (read-out: IC50) was 422 nM. The compound also displayed an Activity in the data set on Vero [1] of 7.03 µM.
With `C[n+]1c2ccccc2cc2[n-]c3ccccc3c21` [CRYPTOLEPINE], the IC50 in the data set with Cryptococcus neoformans (read-out: IC50) and with Cryptococcus neoformans (read-out: pIC50 (converted)) was 43300 nM throughout. For the same compound, in the data set with Vero [1], the Activity worked out at 8.88 µM.
